Screening data (PubChem BioAssay)
UBC13 polyUb – blocks human UBC13 polyubiquitin chain formation. inhibition, % at 20 µM. AID 485273. TR-FRET. hit rate 0.47% among 330,000. P61088; in the data active = inhibition above about 45%, passing the limit was not always enough
MEKK2 WT-MEK5 – raises or lowers MEK5 binding to wildtype human MEKK2 PB1 domain | Q9Y2U5 | binding response (% of control), % at 10 µM | bead flow cytometry, Alexa488-MEK5 binding to MEKK2 WT; actives lie on both sides | hit rate 1.1% among 290,000; in the data active = binding response below about 67% or above about 130%
PREPL inh – human PREPL enzyme inhibition. Q4J6C6. recombinant PREPL, fluorescence polarization activity-based probe. inhibition, % at 5.96 µM. hit rate 0.68% among 320,000. AID 2751; in the data active = inhibition above about 43%;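 also: 0% = enzyme with DMSO and 100% = wells lacking enzyme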
MEKK3 PB1 HTS – MEKK3-MEK5 PB1 interaction, increase or decrease. AID 1529. binding response (% of control), % at 10 µM. hit rate 1.4% among 290,000. Q99759. bead-based flow cytometry, Alexa488-MEK5 binding to MEKK3; actives lie on both sides; 0 = blocked by unlabeled MEK5, 100 = vehicle;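 active = binding response more than 3 SD above or below the average of its plate-row segment, actives on both sides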;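 also: Alexa488 bead fluorescence after subtracting the streptavidin-only scavenger bead signal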
Apaf-1 inh – human Apaf-1 inhibition; inhibition, % at 20 µM; hit rate 0.71% among 330,000; O14727; AID 489030; reconstituted apoptosome caspase-3 activity, DEVD-Rh110 fluorescence; active = inhibition of at least 40% at 20 µM;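 also: plate controls were DMSO wells for no effect and DEVD-CHO caspase inhibitor wells for full effect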
Target sequence (O14727 whole entry, looked up): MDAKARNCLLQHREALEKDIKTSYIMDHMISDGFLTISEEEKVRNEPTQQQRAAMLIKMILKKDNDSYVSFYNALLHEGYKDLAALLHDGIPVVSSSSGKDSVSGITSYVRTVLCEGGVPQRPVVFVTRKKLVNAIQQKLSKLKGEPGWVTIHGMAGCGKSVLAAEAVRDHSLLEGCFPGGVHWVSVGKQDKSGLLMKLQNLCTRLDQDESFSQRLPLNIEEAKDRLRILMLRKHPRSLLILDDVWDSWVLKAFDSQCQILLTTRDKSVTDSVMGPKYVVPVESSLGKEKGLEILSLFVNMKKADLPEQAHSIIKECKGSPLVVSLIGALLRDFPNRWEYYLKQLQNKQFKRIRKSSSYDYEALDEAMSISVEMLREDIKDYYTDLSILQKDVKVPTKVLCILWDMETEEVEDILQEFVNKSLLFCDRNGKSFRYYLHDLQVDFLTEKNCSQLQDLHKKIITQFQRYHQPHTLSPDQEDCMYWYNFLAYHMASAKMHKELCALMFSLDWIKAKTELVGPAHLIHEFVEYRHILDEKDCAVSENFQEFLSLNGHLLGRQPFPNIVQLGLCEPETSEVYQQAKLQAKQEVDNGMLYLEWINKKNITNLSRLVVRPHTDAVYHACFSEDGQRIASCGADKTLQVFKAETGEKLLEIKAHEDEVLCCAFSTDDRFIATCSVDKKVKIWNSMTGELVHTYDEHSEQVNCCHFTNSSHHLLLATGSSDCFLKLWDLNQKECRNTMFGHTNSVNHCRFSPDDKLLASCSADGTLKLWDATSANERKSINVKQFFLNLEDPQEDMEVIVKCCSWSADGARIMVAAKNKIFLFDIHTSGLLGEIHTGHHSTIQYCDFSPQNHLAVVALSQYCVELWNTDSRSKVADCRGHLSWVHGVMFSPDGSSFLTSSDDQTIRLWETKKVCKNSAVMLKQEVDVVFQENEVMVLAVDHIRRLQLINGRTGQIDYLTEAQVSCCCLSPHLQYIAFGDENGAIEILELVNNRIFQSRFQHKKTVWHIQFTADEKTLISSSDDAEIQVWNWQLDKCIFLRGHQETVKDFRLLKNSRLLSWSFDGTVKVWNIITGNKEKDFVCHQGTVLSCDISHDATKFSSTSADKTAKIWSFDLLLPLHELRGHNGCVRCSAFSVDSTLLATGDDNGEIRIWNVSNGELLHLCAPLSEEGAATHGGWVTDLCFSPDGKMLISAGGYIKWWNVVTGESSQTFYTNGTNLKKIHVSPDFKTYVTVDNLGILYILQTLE
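Material: reconstituted apoptosome with Apaf-1, cytochrome c, caspase-9, procaspase-3, dATP; medium: pH 7.5 Hepes buffer with CHAPS, BSA, DTT; also added: cytochrome c and DEVD-Rh110 substrate; timing: 30 min plus 50 min, RT; signal: Rh110 fluorescence intensity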
MEKK2mut PB1 HTS – signal of MEK5 binding to mutant human MEKK2 PB1 domain | bead flow cytometry, Alexa488-MEK5 binding to MEKK2 mutant | percent response, % at 10 µM | hit rate 0.35% among 290,000 | AID 1530; in the data active = percent response above about 24%, passing the limit was not always enough
* marks the source's active call; other numbers are inactive results; / = no result given; [ ] = remark or other dose. Compounds with a hit are over-represented: about 3.1% of the library has one in this group of screens.

SMILES	UBC13 polyUb	MEKK2 WT-MEK5	PREPL inh	MEKK3 PB1 HTS	Apaf-1 inh	MEKK2mut PB1 HTS
CCOc1ccc(-c2cc(C(=O)OC)[nH]n2)cc1	-2	97	18	162*	-1	880*
Nc1ccc(O)c2ccccc12	-39	/	32	/	68*	/
CCCNC(=O)CN1CCC(c2nc3ccccc3[nH]2)CC1	4	102	1	100	-17	-2
CC(=O)[C@H]1[C@@H]2C(=O)N(c3cccc(Cl)c3)C(=O)[C@@H]2[C@H]2c3ccccc3C=CN21	-23	100	13	106	73*	7
Nc1ncnc2oc(-c3ccco3)c(-c3ccco3)c12	61*	97	20	101	1	2
CCOC(=O)C1NC(=O)CC1c1ccccc1 (centres undefined)	8	89	-7	85	0	-7
O=C(OC[C@H]1O[C@@H](OC(=O)c2cc(O)c(O)c(OC(=O)c3cc(O)c(O)c(O)c3)c2)[C@H](OC(=O)c2cc(O)c(O)c(OC(=O)c3cc(O)c(O)c(O)c3)c2)[C@@H](OC(=O)c2cc(O)c(O)c(OC(=O)c3cc(O)c(O)c(O)c3)c2)[C@@H]1OC(=O)c1cc(O)c(O)c(OC(=O)c2cc(O)c(O)c(O)c2)c1)c1cc(O)c(O)c(OC(=O)c2cc(O)c(O)c(O)c2)c1	/	/	104*	/	/	/
COC(=O)c1ccc(Cn2nc([N+](=O)[O-])c(Br)c2C)cc1	3	105	40	103	-1	3
Cc1cccnc1CCNCc1c(C(=O)N2C[C@@H](C)O[C@@H](C)C2)nc2ccc(Cl)cn12	-5	95	21	92	7	-1
O=C1Cc2ccccc2C(=O)N1c1ccccc1	4	94	-8	101	15	1
CCC(=O)Nc1nc2ccc(S(C)(=O)=O)cc2s1	6	108	-1	124	0	5
CC(=O)/C(=N\Nc1ccccc1)Sc1nncn1C	-11	100	9	100	1	1
COc1cc2c(cc1OC)C(C)N(C(=O)c1cc3c(=O)oc4ccc(C)cc4c3s1)CC2 (centres undefined)	47*	95	-1	109	11	-3
Cc1ccc(N(CC(=O)Nc2ccccc2C(=O)NCc2ccco2)S(=O)(=O)c2ccccc2)cc1C	-8	119	5	99	12	29*
C#CCOCCOCCOCCNc1nc(N2CCN(C(=O)C([C@@H](C)CC)n3cc(C(N)CO)nn3)CC2)nc(N2CCN(C(=O)[C@H](CCC(=O)O)n3cc(C(N)Cc4ccc(O)cc4)nn3)CC2)n1 (some centres undefined)	-10	88	/	82	-2	3
CCC(C)NC(=O)C1(O)c2cc(Br)ccc2NC(=O)N1c1cccc(OC)c1 (centres undefined)	4	109	0	106	1	10
c1ccc2c(-c3nnc(SCc4cn5ccccc5n4)o3)c[nH]c2c1	-1	96	5	96	7	3
CC(C)(C)[C@@H]1COC(=O)[C@H](Cc2ccc(F)cc2)CC/C=C\C[C@H](CC(=O)N(CCO)Cc2ccccc2)C(=O)N1	-3	/	41	/	27	/
O=c1[nH]c(=S)[nH]c(O)c1N=Nc1ccc(-c2ccccc2)cc1[N+](=O)[O-]	/	-4.0*	/	96	/	3
CCN(CC)C(=O)[C@H]1CC(CC(=O)NCCC2=CCCCC2)C(=O)N2CCc3c([nH]c4ccc(OC)cc34)[C@]12C (some centres undefined)	/	/	/	/	26	/
CC(=O)[C@H]1[C@H](c2cccc(Cl)c2)C(C#N)(C#N)[C@@H]2c3ccccc3C=CN21	-7	100	5	103	56*	17
CC(C)c1ccccc1NCC(=O)N1CCN(Cc2ccccc2)CC1	2	107	-6	103	4	6
O=C(c1cc(-c2ccncc2)nc2ccccc12)N1CCN(S(=O)(=O)/C=C/c2ccccc2)CC1	4	99	-54	102	12	3
CC(C)n1cnnc1SCC(=O)Nc1cccnc1Cl	4	/	20	/	-4	/
COc1ccc(O[C@H]2C=C[C@@H](c3ccccc3)O[C@@H]2CO/N=C(\C)CCN2CCc3nc(-c4ccccc4)c(-c4ccccc4)cc3C2)cc1	-11	117	16	105	48*	2
SMILES	UBC13 polyUb	MEKK2 WT-MEK5	PREPL inh	MEKK3 PB1 HTS	Apaf-1 inh	MEKK2mut PB1 HTS
CCN(CC)c1ccc(/C=N/N=C(N)N)c(O)c1	-5	/	18	93	-156	113*
COc1cc(/C=C(\C#N)C(=O)NCC2CCCO2)ccc1O (centres undefined)	0	104	-3	117	-7	0
CCOc1ccc2nc(SC3CC(=O)N(c4ccc(OC)cc4OC)C3=O)sc2c1 (centres undefined)	4	103	8	101	-2	2
CCN1CCN(C(=S)c2ccc(OCC(=O)NCc3ccccc3)cc2)CC1	10	96	-3	99	-4	-2
COc1ccc(-c2c(-c3cc(OC)cc(OC)c3)sc3ccc(OC)cc23)cc1	10	/	-2	/	3	/
O=C(Nc1ncccc1Cl)c1cc2ccccc2o1	0	103	4	101	10	3
Cc1cc(NC(=O)c2cc([N+](=O)[O-])cc([N+](=O)[O-])c2)n(-c2ccccc2)n1	/	30*	15	103	/	8
CCC1CCCCN1CCCNC(=O)CS(=O)(=O)Cc1nc(-c2cccc(OC)c2)oc1C (centres undefined)	0	140*	9	109	15	17
CCOc1cc(C(=S)N2CCN(C)CC2)ccc1OCC(=O)N1CCCC1	-1	106	3	102	-9	8
O=C(CSCc1ccccc1Br)NNC(=S)NCc1ccco1	-4	114	-6	109	10	9
CC(C)CC(=O)NC(=S)N(Cc1ccccc1)Cc1ccccc1	17	107	-4	148*	0	1
CCN1CCN(Cc2ccc(NC(=O)c3ccc(C)c(NC(=O)C4=NN(c5ccccc5)C(=O)C4)c3)cc2C(F)(F)F)CC1	-17	94	2	96	24	7
Cc1nn(-c2ccccc2)c(C)c1NC(=O)COC(=O)Cc1ccccc1F	3	/	8	/	-3	/
Cc1ccccc1OCCn1cc(C(=S)N2CCN(C)CC2)c2ccccc21	26	102	59*	100	12	-12
COCCn1nnnc1C(c1cccs1)N1CCN(c2nc3ccccc3s2)CC1 (centres undefined)	5	106	50*	108	12	6
COc1ccc2[nH]c(=O)c(CN(Cc3cccs3)C(=S)Nc3ccccc3)cc2c1	-7	-1.0*	-3	100	-4	-1
CC(=O)N1c2ccccc2C(=O)C1N(C)c1ccc(C)cc1 (centres undefined)	-7	110	7	103	9	4
O=C1C2C3C=CC(C3)C2C(=O)N1CNc1ccc(O)cc1 (centres undefined)	-15	96	19	97	94*	1
CC(=O)Nc1ccc(NC(=O)Cn2nc(C(=O)Nc3ccc(C)cc3)ccc2=O)cc1	0	104	-1	104	-12	7
